Only some compounds are listed: those with a hit (about 2.1% of all), similar ones and a draw of the others.
FN deposit inh: fibronectin deposition inhibition | AID 743247 | inhibition, % at 12.6 µM | AH1F fibroblasts, Alexa488-fibronectin deposition fluorescence, overnight | 350,000 compounds, 0.086% hits;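 active means mean inhibition across replicates of 30% or more, regardless of how many single replicates reach that level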;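 further: positive control wells lacked labelled fibronectin entirely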
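Assay system: AH1F fibroblasts / Quantity: 10000 cells per well / Medium: DMEM plus 2% serum, read in PBS / Reagent: labelled fibronectin 24 nM / Dosing: single dose, pinned / Times: 1 h cell attachment, overnight exposure to compound and label / Signal: fluorescence, ex 485 nm, em 525 nm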
ERp5 block: blocks human ERp5 reductase activity on insulin. Q15084. ERp5 insulin aggregation, absorbance 650 nm, 90 min. inhibition, % at 9.99 µM. 350,000 compounds, 0.05% hits;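 active means mean replicate inhibition above about 25%, with every replicate also reaching it, limit read from the data, passing the limit was not always enough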
FGF22 binding-1: FGF22 (human) thermal shift binding. recombinant FGF22 thermal shift, SYPRO orange fluorescence; percent of sucrose octasulfate shift, DMSO zero. activity (Tm shift, normalised), % at 9.99 µM. 340,000 compounds, 1.5% hits;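 active means mean Tm shift, scaled 0 neutral to 100 positive control, at about 1.3% or above, every replicate too, limit read from the data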
PDI turbidity: blocks human protein disulfide isomerase activity; 350,000 compounds, 0.052% hits; inhibition, % at 10 µM; P07237; AID 588391; PDI insulin aggregation turbidity, A650, 90 min;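 active means mean inhibition across replicates of 30% or more, whatever share of single replicates reach that level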
AF4-AF9 inh: inhibitors of human MLL-AF4/AF9 interaction. AlphaScreen, biotin-AF4 peptide binding to FLAG-AF9. inhibition, % at 10 µM. 350,000 compounds, 0.47% hits. P42568;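 active means every replicate reaching a set inhibition limit, whatever the replicate mean, cut at about 25% in these data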;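 further: 0% = plate neutral control median and 100% = total signal loss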
Target sequence (P42568 whole entry, looked up): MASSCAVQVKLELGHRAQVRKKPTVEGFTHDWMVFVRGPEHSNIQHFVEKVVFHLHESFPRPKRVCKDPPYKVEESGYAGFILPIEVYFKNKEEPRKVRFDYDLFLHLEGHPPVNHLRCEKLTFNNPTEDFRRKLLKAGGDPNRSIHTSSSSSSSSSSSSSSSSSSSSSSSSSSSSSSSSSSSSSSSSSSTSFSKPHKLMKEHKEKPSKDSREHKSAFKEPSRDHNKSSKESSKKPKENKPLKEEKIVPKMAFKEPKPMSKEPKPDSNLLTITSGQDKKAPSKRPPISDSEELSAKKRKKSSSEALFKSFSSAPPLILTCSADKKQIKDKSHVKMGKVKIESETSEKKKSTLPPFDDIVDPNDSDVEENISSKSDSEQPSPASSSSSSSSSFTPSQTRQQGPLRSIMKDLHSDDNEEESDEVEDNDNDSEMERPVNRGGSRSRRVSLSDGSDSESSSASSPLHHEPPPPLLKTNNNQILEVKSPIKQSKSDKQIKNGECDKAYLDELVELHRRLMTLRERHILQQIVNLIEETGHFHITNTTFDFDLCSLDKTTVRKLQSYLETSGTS
ARNT TACC3 PPI: disruptors of human ARNT/TACC3 interaction | 390,000 compounds, 0.66% hits | inhibition, % at 9.99 µM | AlphaScreen His-ARNT PAS-B/GST-TACC3 binding, luminescence; TACC3 fragment carries E629A point mutation | AID 623870;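 active means mean inhibition of replicates at least 50% and at least half of replicates each reaching 50%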;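 further: 0% = complete ARNT plus TACC3 wells and 100% = ARNT alone without TACC3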
FGF22 binding-2: binds human FGF22 shifting its melting temperature; recombinant FGF22 thermal shift, SYPRO orange fluorescence; 1,000 compounds, 2% hits; shares compounds with FGF22 binding-1; AID 720646; thermal shift activity, °C (ΔTm) at 38 µM;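 active means fitted rise in melting shift crosses a set limit at or below the top valid dose tested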
FGF22 TSA: FGF22 (human) binding by thermal shift. AID 743017. 50 tested, under 10 active. Tm shift (activity), % at 38 µM. Thermal shift assay, SYPRO orange, melting temperature shift. shares compounds with FGF22 binding-1;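 active means compounds whose fitted dose curve of melting temperature shift rises past a set threshold within the tested doses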
SYPRO no-protein: compound-only SYPRO artifact for FGF22 binders; shares compounds with FGF22 binding-1; compound-only SYPRO orange thermal shift counter-screen, no protein; AC50, µM (series often up to 38 µM); 1,000 compounds, 2% hits; AID 743019;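 active means rising signal whose fitted curve reaches the 0.54 level within the top valid dose, showing a melting point, actives reach about 13 µM in these data; inactive means the rest, including activity in the opposite direction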; further: value is where the raw curve crosses a fixed level and not half-maximal
The depositor's hits bear a star; i = inactive; x = not tested or not shown; [ ] = dose if it differs, or a comment.

SMILES	FN deposit inh	ERp5 block	FGF22 binding-1	PDI turbidity	AF4-AF9 inh	ARNT TACC3 PPI	FGF22 binding-2	SYPRO no-protein	others
Cn1c(-c2ccccc2)cccc1=O	-6	x	x	5	x	2	x	x
O=C(Nc1ccc(F)cc1)N[C@H]1CC[C@@H](CC(=O)N2CCCCC2)O[C@H]1CO	x	1	1	x	-13	x	x	x
COc1ccc(OC)c(-n2c(-c3cnccn3)n[nH]c2=S)c1	x	x	x	1	x	5	x	x
C[C@@H](NC(=O)C[C@@H]1C[C@@H]2c3cc(NC(=O)c4ccc5c(c4)OCO5)ccc3O[C@@H]2[C@H](CO)O1)c1ccccc1	x	-5	0	x	-3	1	x	x
Clc1ccc(Nc2ccc(NCc3ccccc3)nn2)cc1	5	0	2.3*	7	2	2	0.014	i	FGF22 TSA=0
C/C=C/c1ccc2c(c1)O[C@@H](CN(C)C(=O)Nc1cc(F)ccc1F)[C@@H](C)CN([C@H](C)CO)S2(=O)=O	x	9	1.3*	x	1	4	-0.53[42 µM]	i
CCOC(=O)c1sc(N2C(=O)C(O)=C(C(=O)c3ccco3)C2c2ccc([N+](=O)[O-])cc2)nc1C (stereo not given)	1	9	1.7*	-6	5	12	0.2	i
O=C(Cc1n[nH]c(=O)[nH]c1=O)N/N=C/c1c(O)ccc2ccccc12	6	-1	1.4*	7	-3	26	x	10µM*
COc1cc(NS(=O)(=O)c2ccc(N)cc2)nc(OC)n1	-1	0	0	3	-3	-5	x	x
COc1cc(CN2CCN(C(=O)c3ccc(-c4ccccc4)cc3)CC2)cc(OC)c1OC	x	5	0	-3	4	-4	x	x
O=C(COc1cccc(Cl)c1)NCC(c1cccs1)N1CCOCC1 (stereo not given)	0	0	1.6*	-6	2	-1	-0.063	i
COCC(=O)N1CC2(C1)[C@@H](c1ccccc1)[C@@H](CO)N2C(=O)NC1CCCC1	-5	0	1.4*	x	-2	x	0.001	i
O=C(Nc1cccnc1)c1ccc(NS(=O)(=O)c2cccc([N+](=O)[O-])c2)cc1	8	-2	1.8*	-3	7	8	-0.14	i
Cc1noc(C)c1NC(=O)Nc1ccc2c(c1)CC(=O)N([C@@H](C)CO)C[C@@H](C)[C@H](CN(C)Cc1ccncc1)O2	x	-1	0	x	-2	-7	x	x
COc1ccc(C(=O)Nc2nc(CC(=O)NCCc3ccccc3)cs2)cc1	-3	-3	2.2*	-4	0	-1	-0.006	i
COC(CNC(=O)CCc1c(C)nc2c(c(C)nn2-c2ccc(C)cc2)c1C)OC	9	3	0	16	-1	8	x	x
CCc1nc2ccc(C(=O)Nc3cc(-c4ccccc4)ccc3OC)cn2c1N(C)Cc1ccc(OC)cc1	x	-4	0	13	2	x	x	x
CCCN(C)C[C@@H]1OCCCC[C@@H](C)Oc2ccc(NC(=O)NC(C)C)cc2C(=O)N([C@@H](C)CO)C[C@@H]1C	-1	2	1.4*	x	0	1	0.066	i
CC(=O)N(C)C[C@@H]1Oc2cc(C#Cc3cccnc3)ccc2S(=O)(=O)N([C@H](C)CO)C[C@H]1C	4	9	0	x	-2	12	x	x
Cc1ccc(S(=O)(=O)N[C@@H]2CC[C@@H](CC(=O)NCCCN(C)C)O[C@H]2CO)cc1	x	6	0	x	-23	-4	x	x
O=C(O)c1cccc(-n2cc(-c3cccc(C(F)(F)F)c3)cn2)c1	4	-4	1.6*	0	-10	-2	0.17	i
